In ChEMBL document CHEMBL4665726, “Development of a selective HDAC inhibitor aimed at reactivating the HIV latent reservoir” (Bioorg Med Chem Lett, 2020):

Tests used:
[1] = Apparent permeability of the compound; format: ADME; conditions: not told
[2] = Oral bioavailability in Wistar Han rat at 10 mg/kg; format: ADME, organism-based; conditions: in vivo
[3] = Half life in Wistar Han rat at 2 mg/kg, iv or 10 mg/kg, po; format: ADME, organism-based; conditions: in vivo
[4] = Unbound volume of distribution in Wistar Han rat at 2 mg/kg, iv or 10 mg/kg, po; format: ADME, organism-based; conditions: in vivo
[5] = Unbound clearance in Wistar Han rat at 2 mg/kg, iv or 10 mg/kg, po; format: ADME, organism-based; conditions: in vivo
[6] = molecular target: T1, Class 1 histone deacetylase (Homo sapiens, UniProt Q13547+O15379+Q92769+Q9BY41); assay: Inhibition of Class 1 HDAC in VSV-G-pseudotyped HIV infected human 2C4 cell Jurkat model assessed as reactivation of HIV latency in presence of 5% NHS by fluorescent reporter gene assay
Summary of the method: (§1)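 Latently infected Jurkat 2C4 cells (HIV latency model) were tested for reactivation of silenced provirus in parallel at two normal human serum levels: 0.1% and 5%. The paired runs gauge the potency shift from plasma protein binding.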

[7] = molecular target: T1, Class 1 histone deacetylase; assay: Inhibition of Class 1 HDAC in VSV-G-pseudotyped HIV infected human 2C4 cell Jurkat model assessed as reactivation of HIV latency in presence of 0.1% NHS by fluorescent reporter gene assay; summary of the method: as §1
Histone deacetylase 8 = molecular target: T2, Histone deacetylase 8 (Homo sapiens, UniProt Q9BY41); assay: Inhibition of HDAC8 (unknown origin)
T2 sequence (Q9BY41 whole entry): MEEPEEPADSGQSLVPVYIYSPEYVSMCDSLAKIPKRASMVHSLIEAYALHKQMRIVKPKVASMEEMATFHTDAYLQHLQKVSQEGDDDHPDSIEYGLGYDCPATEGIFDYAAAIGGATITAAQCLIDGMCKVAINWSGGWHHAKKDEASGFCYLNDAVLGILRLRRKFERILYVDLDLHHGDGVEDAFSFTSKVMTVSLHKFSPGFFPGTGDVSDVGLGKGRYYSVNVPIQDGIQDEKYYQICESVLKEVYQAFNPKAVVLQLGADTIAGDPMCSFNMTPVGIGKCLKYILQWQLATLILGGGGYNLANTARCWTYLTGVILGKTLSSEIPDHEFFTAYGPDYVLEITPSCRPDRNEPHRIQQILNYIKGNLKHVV

[8] = molecular target: T3, Protein deacetylase HDAC6 (Homo sapiens, UniProt Q9UBN7); assay: Inhibition of HDAC6 (unknown origin)
T3 sequence (Q9UBN7 whole entry): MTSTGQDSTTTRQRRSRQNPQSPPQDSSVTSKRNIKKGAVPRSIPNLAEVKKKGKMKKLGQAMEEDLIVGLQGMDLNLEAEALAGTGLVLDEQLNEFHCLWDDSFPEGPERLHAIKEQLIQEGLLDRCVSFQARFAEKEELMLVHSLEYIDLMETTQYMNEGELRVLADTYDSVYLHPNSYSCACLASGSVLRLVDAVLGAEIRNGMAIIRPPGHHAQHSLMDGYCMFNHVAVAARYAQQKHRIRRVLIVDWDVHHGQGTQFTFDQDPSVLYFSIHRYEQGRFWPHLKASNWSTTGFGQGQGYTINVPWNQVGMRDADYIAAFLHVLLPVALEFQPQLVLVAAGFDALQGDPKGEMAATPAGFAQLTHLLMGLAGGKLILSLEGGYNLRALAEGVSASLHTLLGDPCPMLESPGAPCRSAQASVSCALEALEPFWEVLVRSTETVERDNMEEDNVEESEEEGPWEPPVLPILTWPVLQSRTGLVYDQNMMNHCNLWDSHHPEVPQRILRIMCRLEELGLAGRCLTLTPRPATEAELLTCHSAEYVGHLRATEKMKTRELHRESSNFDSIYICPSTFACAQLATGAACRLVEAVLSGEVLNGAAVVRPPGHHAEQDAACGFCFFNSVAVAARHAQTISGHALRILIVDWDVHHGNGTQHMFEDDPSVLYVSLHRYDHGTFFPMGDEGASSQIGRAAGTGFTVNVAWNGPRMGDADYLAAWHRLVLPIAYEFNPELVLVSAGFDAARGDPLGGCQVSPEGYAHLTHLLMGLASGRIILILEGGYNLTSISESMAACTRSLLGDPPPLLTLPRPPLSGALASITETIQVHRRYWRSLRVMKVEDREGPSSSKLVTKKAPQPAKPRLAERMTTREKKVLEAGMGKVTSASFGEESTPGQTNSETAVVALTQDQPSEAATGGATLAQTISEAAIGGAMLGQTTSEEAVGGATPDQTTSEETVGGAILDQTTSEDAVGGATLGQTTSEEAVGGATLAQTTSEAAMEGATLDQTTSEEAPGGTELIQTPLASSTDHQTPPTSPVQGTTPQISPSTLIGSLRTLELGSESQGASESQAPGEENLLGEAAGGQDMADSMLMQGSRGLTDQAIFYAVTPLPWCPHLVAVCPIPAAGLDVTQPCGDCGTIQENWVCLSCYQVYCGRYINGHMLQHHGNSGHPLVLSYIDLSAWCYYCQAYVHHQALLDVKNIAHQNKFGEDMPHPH

Histone deacetylase 2 = Histone deacetylase 2 (Homo sapiens, UniProt Q92769); assay: Inhibition of HDAC2 (unknown origin)
Histone deacetylase 3 = Histone deacetylase 3 (Homo sapiens, UniProt O15379); assay: Inhibition of HDAC3 (unknown origin)
Histone deacetylase 1 = Histone deacetylase 1 (Homo sapiens, UniProt Q13547); assay: Inhibition of HDAC1 (unknown origin)
Sequence of Histone deacetylase 1 (Q13547 whole entry): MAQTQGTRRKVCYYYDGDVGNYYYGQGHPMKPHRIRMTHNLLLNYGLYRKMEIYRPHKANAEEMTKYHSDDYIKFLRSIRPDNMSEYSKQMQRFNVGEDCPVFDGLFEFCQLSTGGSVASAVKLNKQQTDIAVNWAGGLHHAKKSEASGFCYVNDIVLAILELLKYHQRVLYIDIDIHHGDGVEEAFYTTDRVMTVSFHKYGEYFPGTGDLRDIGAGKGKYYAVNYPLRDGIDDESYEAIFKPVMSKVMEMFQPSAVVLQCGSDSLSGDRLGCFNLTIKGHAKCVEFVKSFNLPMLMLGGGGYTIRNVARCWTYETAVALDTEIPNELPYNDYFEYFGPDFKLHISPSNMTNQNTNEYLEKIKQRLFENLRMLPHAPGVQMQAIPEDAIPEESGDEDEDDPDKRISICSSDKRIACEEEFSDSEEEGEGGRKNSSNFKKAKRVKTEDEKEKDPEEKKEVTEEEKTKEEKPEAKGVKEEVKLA

Sequence of Histone deacetylase 2 (Q92769 whole entry): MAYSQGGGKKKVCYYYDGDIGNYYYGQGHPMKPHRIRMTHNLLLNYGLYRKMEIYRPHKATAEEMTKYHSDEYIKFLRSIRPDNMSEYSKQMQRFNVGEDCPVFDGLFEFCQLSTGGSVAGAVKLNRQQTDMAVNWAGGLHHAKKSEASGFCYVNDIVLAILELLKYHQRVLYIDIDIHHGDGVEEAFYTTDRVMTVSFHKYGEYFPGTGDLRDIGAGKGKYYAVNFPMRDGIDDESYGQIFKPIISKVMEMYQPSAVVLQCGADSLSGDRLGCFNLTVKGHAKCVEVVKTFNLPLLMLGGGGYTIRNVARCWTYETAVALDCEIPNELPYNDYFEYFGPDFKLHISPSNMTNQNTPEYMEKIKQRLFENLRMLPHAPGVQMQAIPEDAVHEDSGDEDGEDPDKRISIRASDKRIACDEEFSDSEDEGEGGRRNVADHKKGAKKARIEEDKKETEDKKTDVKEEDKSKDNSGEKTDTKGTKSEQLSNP
Sequence of Histone deacetylase 3 (O15379 whole entry): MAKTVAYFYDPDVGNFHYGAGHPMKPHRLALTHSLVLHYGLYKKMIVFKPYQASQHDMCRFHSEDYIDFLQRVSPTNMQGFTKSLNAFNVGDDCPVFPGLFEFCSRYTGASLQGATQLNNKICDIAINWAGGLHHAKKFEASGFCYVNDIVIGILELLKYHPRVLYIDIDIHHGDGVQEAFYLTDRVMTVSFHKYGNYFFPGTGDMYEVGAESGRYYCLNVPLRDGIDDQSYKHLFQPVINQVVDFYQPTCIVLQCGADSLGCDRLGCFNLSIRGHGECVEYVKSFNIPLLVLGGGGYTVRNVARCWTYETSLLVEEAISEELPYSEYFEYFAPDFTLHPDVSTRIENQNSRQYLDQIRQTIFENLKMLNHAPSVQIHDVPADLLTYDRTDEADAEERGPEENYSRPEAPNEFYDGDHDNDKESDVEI

Q: With `CCC(=O)CCCCC[C@H](NC(=O)C1CN(C)C1)c1[nH]c(-c2ccccc2)nc1C(N)=O` as the molecule, how does the Papp [1] read?
A: 1.1 ×10⁻⁶ cm/s

Q: What about the bioavailability [2] of the same molecule?
A: 0%

Q: What about the half-life [3] of the same molecule?
A: 6.4 h

Q: What about the Vdu [4] of the same molecule?
A: 45 L/kg

Q: And the CL free [5]?
A: 166 mL/min/kg

Q: And the EC50 [6]?
A: 269 nM

Q: And the EC50 [7]?
A: 294 nM

Q: And the IC50 (Histone deacetylase 8)?
A: 5420 nM

Q: And the IC50 [8]?
A: 9830 nM

Q: What about the IC50 (Histone deacetylase 2) of the same molecule?
A: 18.1 nM

Q: And the IC50 (Histone deacetylase 3)?
A: 2.5 nM

Q: And the IC50 (Histone deacetylase 1)?
A: 1.9 nM
